Hits are enriched below; roughly 3.2% of the tested compounds scored in any of these assays.
rCAG binder – molecules binding r(CAG) RNA repeats; inhibition, % at 3 µM; AID 651821; r(CAG) RNA repeat, TO-PRO-1 dye displacement fluorescence; 1.3% of 370,000 active;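 active = inhibition above the plate cutoff, the mean of all test compounds on that plate plus 3 SD, cut at about 35% in these data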;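 also: higher means more dye released from RNA so lower well fluorescence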
DAGLB inh – diacylglycerol lipase beta (human) inhibition | inhibition, % at 5.17 µM | AID 504411 | 0.059% of 340,000 active | Q8NCG7 | HEK293T DAGLB membrane lysate, EnzChek fluorogenic substrate; in the data active = inhibition above about 34%
Target sequence (Q8NCG7 whole entry, looked up): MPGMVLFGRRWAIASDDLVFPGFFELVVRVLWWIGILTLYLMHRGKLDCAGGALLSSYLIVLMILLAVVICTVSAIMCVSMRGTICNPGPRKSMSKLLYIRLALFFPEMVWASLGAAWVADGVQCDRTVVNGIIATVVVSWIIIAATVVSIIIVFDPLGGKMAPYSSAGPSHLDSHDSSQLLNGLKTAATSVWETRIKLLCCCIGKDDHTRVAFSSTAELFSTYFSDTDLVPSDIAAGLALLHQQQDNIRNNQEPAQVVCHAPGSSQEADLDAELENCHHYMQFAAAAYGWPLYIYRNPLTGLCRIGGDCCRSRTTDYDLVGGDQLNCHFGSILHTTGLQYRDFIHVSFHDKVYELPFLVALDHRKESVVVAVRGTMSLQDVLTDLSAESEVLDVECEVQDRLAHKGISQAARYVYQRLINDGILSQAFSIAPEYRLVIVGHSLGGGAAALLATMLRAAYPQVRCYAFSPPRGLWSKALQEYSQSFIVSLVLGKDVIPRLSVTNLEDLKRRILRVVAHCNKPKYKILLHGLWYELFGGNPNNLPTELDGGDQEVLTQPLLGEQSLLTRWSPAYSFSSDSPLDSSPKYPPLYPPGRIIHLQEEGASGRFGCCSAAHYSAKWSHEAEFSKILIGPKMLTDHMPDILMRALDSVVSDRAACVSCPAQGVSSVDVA
mABHD4 FP – inhibitors of mouse ABHD4; inhibition, % at 8.92 µM; AID 720543; purified mABHD4, FP-Rh probe fluorescence polarization; 0.54% of 370,000 active;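 active = inhibition exceeding the mean over every tested compound plus 3 SD, cut at about 30% in these data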
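Assay system: Wild-type mouse ABHD4 protein | Medium: HEPES pH 7.0 buffer, 150 mM NaCl, 0.01% Pluronic F-127 | Incubation: Enzyme–compound pre-incubation 45 min, then probe 60 min, both 25 °C | Technique: Fluorescence polarization with parallel and perpendicular emission, 525/598 nm | Evaluation: % inhibition of FP-Rh probe binding versus controls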
HTRA1 inh – blocks human HTRA1 serine peptidase; recombinant HTRA1, FP-rhodamine activity-based probe, fluorescence polarization; inhibition, % at 5.96 µM; 0.5% of 340,000 active; AID 504803; in the data active = inhibition above about 36%
PRMT1 inh – blocks human protein arginine methyltransferase 1; Q99873; recombinant PRMT1, activity-based probe fluorescence polarization; inhibition, % at 2.79 µM; 1.3% of 370,000 active;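 active = inhibition above about 21% made by adding two undisclosed values, limit read from the data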
LEDGF integ inh – blocks HIV-1 LEDGF/p75-dependent DNA integration; TR-FRET IN-LEDGF/p75 DNA integration, Eu/Cy5; inhibition, % at 3.7 µM; 0.64% of 370,000 active;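 active = inhibition above the screen-wide mean plus 3 SD, cut at about 13% in these data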;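 also: signal is the Cy5 over europium emission ratio at 671 and 618 nm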
rCAG binder conf – r(CAG) RNA repeat binding, confirmation; shares compounds with rCAG binder; TO-PRO-1 dye displacement fluorescence; inhibition, % at 3 µM; 70% of 4,300 active; AID 652065;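 active = inhibition above a per-plate cutoff, the mean inhibition of sample wells plus 3 SD, cut at about 35% in these data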;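 also: loss of TO-PRO-1 fluorescence as compound displaces dye from 1x1 AA loop RNA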
dCAG dye counter – counter-screen for rCAG RNA binders: DNA CAG dye complex inhibitors. shares compounds with rCAG binder. d(CAG) DNA oligo TO-PRO-1 dye displacement, fluorescence. inhibition, % at 3 µM. 94% of 4,300 active. AID 652068;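 active = inhibition above its plate's cutoff, the mean test-well inhibition plus 3 SD, cut at about 4.8% in these data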;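 also: hits displace the dye from DNA and so lower well fluorescence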
DNA CAG DR – disrupts DNA CAG TO-PRO-1 complex in dose response. shares compounds with rCAG binder. DNA CAG/GTC duplex TO-PRO-1 dye displacement fluorescence. IC50, µM. 20% of 250 active. AID 686960; in the data active = IC50 below about 10 µM
Large screens that a line does not name were inactive (follow-up assays come after a bar, where shown).

Cc1nc(S/C(=C/c2ccc(-c3cc(Cl)ccc3C)o2)C(=O)O)n[nH]1	rCAG binder 51 | rCAG binder conf 81 | dCAG dye counter 44
CCCN(C(=O)Cc1coc2cc(OC)ccc12)C1CCS(=O)(=O)C1 (stereo unspecified)	none
COc1ccc(NC(=O)Nc2nnc(CC(=O)Nc3ccccc3)s2)cc1	rCAG binder 42.5 | rCAG binder conf inactive | dCAG dye counter 14.8
Cc1oc2cc(O)ccc2c(=O)c1-c1ccccc1	none
Cc1c(OCc2nn[nH]n2)ccc2c3c(c(=O)oc12)CCC(C)C3 (stereo unspecified)	rCAG binder 42 | rCAG binder conf inactive | dCAG dye counter 4.7
Cc1ccccc1Cc1c(C)nc2c(C(=O)N3CCN(Cc4ccc5c(c4)OCO5)CC3)cnn2c1C	none
COc1cc(/C=C2\CC/C(=C\c3cc(OC)c(OC)c(OC)c3)C2=O)cc(OC)c1OC	none
CC1CCN(S(=O)(=O)c2ccc(Cl)s2)CC1	none
Cc1ccc2nc(Cl)c(/C=N/Nc3ccc(C(=O)O)cc3)cc2c1	rCAG binder 40.5 | rCAG binder conf inactive | dCAG dye counter 5.3
O=[N+]([O-])c1cccc(NC(=S)Nc2nc(-c3ccccc3Cl)cs2)c1	rCAG binder 39.1 | rCAG binder conf 36.1 | dCAG dye counter 27.8
COC(=O)C1CCN(C(=O)COc2ccc(N(C)S(=O)(=O)c3ccc(C)cc3)cc2)CC1	none
Cc1cc(C)n(-c2nc3ccccc3s2)n1	none
COc1cccc(NC(=O)Nc2nnc(CC(=O)Nc3ccccc3)s2)c1	rCAG binder 42.7 | rCAG binder conf inactive | dCAG dye counter 20.7
O=C(/C=C/c1ccc(Br)cc1)Nc1ccc(S(=O)(=O)Nc2ncccn2)cc1	rCAG binder 37.8 | rCAG binder conf inactive | dCAG dye counter 5.9
O=C(COc1cc2oc(=O)cc(-c3ccccc3)c2cc1Cl)NC(Cc1c[nH]c2ccc(O)cc12)C(=O)O (stereo unspecified)	rCAG binder 42 | rCAG binder conf 62 | dCAG dye counter 24
CN(C1=C(NC(=O)c2ccccc2)C(=O)c2ccccc2C1=O)C1CCS(=O)(=O)C1 (stereo unspecified)	none
Cn1c(O)c(C=Nc2ccc(N3CCOCC3)cc2)c(=O)n(C)c1=S	none
COc1ccc(S(=O)(=O)Nc2ccccc2C(=O)Nc2nc(-c3ccc(F)cc3)cs2)cc1OC	rCAG binder 87 | rCAG binder conf 89 | dCAG dye counter 71
Cc1ccc(Sc2ncccc2C(=O)NCc2cc([N+](=O)[O-])ccc2O)cc1C	rCAG binder 35 | rCAG binder conf inactive | dCAG dye counter 5.3
Cc1cc(NS(=O)(=O)c2ccc(NC(=O)CCCOc3ccc(Cl)cc3)cc2)no1	rCAG binder 50.4 | rCAG binder conf inactive | dCAG dye counter 10.2
Cc1c(OC(C(=O)O)c2ccccc2)ccc2c(-c3ccccc3)cc(=O)oc12 (stereo unspecified)	rCAG binder 37 | rCAG binder conf 38 | dCAG dye counter 9.0
Cc1nnc2c(NCC(C)c3ccccc3)nc3ccccc3n12 (stereo unspecified)	none
CCn1c(C)c(/C=N/Nc2nc3ccccc3s2)c2ccccc21	rCAG binder 47 | rCAG binder conf inactive | dCAG dye counter 15
Cc1n[nH]c(=S)n1/N=C/c1ccc(OCc2ccc(Cl)cc2)cc1	none
O=C(/C=C1\NC2(CCCC2)Cc2ccccc21)C(=O)N/N=C/c1ccccc1O	none
CS(=O)(=O)c1nsc2nc(=O)c(/C=C3\C=Nc4ccccc43)c(N)n12	rCAG binder 44 | rCAG binder conf 70 | dCAG dye counter 31 | DNA CAG DR 8.2
O=C(CCCN1C(=O)/C(=C/c2ccccc2)SC1=S)Nc1ccc(C(=O)O)c(O)c1	rCAG binder 82.9 | rCAG binder conf 80.5 | dCAG dye counter 35.8
O=C(O)c1ccc(/C=N/NC(=O)c2cc(-c3ccc4c5c(cccc35)CC4)n[nH]2)cc1	rCAG binder 81.1 | rCAG binder conf 79.5 | dCAG dye counter 49.2
O=C(COC(=O)CCNS(=O)(=O)c1ccc(Cl)cc1)NCc1ccco1	none
Cc1nc2nc(SCc3nc4ccccc4[nH]3)[nH]c2cc1Br	none (no result: DAGLB inh, HTRA1 inh)
CC(Oc1ccccc1)C(=O)NC1CCSc2ccccc21 (stereo unspecified)	none
Nc1nc(SCc2nnc(SCC(=O)O)n2-c2ccccc2)nc2sc3c(c12)CCCC3	rCAG binder 60.9 | rCAG binder conf 69.1 | dCAG dye counter 23.1 | DNA CAG DR inactive
O=C(O)CCCCCNC(=O)c1ccncc1	none
O=C(Nc1ccc(F)cc1)Nc1nnc(Cc2ccccc2)s1	rCAG binder 42.2 | rCAG binder conf inactive | dCAG dye counter 15.4
O=C(CCN1C(=O)S/C(=C\c2ccc(F)cc2)C1=O)Nc1ccc(O)cc1C(=O)O	rCAG binder 48.7 | rCAG binder conf inactive | dCAG dye counter 6.8
O=C1CC(SC(=NCc2ccc3c(c2)OCO3)Nc2ccccc2)C(=O)N1c1ccccc1 (stereo unspecified)	none
CCC(Oc1ccc(C)cc1)C(=O)Nc1ccc(S(=O)(=O)Nc2cc(C)on2)cc1 (stereo unspecified)	rCAG binder 36 | rCAG binder conf inactive | dCAG dye counter inactive
O=C1c2ccccc2CC1Sc1nnc(-c2ccncc2)o1 (stereo unspecified)	none
CSCCC(NC(=O)c1cccc([N+](=O)[O-])c1)C(=O)O (stereo unspecified)	none
COC(=O)[C@@]12CCCCN1[C@H](c1ccc(-c3ccc(F)cc3)cc1)[C@H]1C(=O)N(C)C(=O)[C@H]12	none
COc1cc(OC)cc(C(=O)Nc2ccc(S(=O)(=O)Nc3cnc4ccccc4n3)cc2)c1	rCAG binder 64.1 (no result: DAGLB inh, HTRA1 inh) | rCAG binder conf 58.7 | dCAG dye counter 15.2
C/C=C(/C)C(=O)Nc1cccc(C2=NOC3(C2)C[C@@H](C(N)=O)N(C(=O)[C@H]2CCC(=O)N2)C3)c1 (stereo partly specified)	none
CCCSc1nnc(N2C(=O)C(O)=C(C(=O)c3ccco3)C2c2ccccc2F)s1 (stereo unspecified)	rCAG binder 48 | rCAG binder conf 41 | dCAG dye counter 11
COc1ccc(C2Nc3cccc4cccc(c34)N2)cc1	none
COc1ccc(C(C)(O)c2nc(-c3ccccc3)cs2)cc1 (stereo unspecified)	none (no result: DAGLB inh, HTRA1 inh)
CCOc1ccc(CCNS(=O)(=O)c2c(C)nc3scc(C)n3c2=O)cc1OCC	none

Assay outcomes (PubChem)
